# Screening results: PubChem BioAssay, several laboratories
# ROMK mod: modulators of human ROMK potassium channel | B-score at 10 µM | actives 2% (n = 130,000) | Tet-inducible ROMK, thallium flux fluorescence; actives lie on both sides;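 active means signal ratio slope over the read window, or its plate-corrected B-score, at least 3 SD from the plate mean, either direction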;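 further: B-score of the F/F0 ratio slope over 7 to 12 s after thallium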
# MT stabilizer: microtubule stabilization, imaging screen | HeLa tubulin immunostaining HCS, 24 h; share of cells brighter than vehicle mean+2SD | % tubulin-high responders, % at 10 µM | actives 0.83% (n = 200,000) | AID 2205;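 active means plate Z-score above 3 for both tubulin-high and condensed-nucleus cell shares, with cell loss under 80%, at 10 µM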;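 further: anti alpha tubulin signal scored within the nucleus-defined area of each cell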
# Redox H2O2 prof: compounds producing H2O2 with reducing agent – biochemical, NIH compound library profiling, artefact control for MLSCN library redox annotation, primary screen. activation, % at 10 µM. DTT-dependent redox cycling H2O2, phenol red/HRP absorbance; 100% = 100 µM peroxide control, 0% = buffer. actives 0.03% (n = 200,000);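 active means activation of at least 50% relative to the plate's high and low controls in the primary single-dose screen; inactive means activation below 50%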;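 further: compound incubated with DTT at 0.8 mM final as the reducing agent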
# b-catenin transl: beta-catenin nuclear translocation modulation; HeLa beta-catenin nuclear translocation, immunofluorescence imaging; actives 0.3% (n = 190,000); nuclear translocation activity, % at 5 µM; AID 1665;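 active means nuclear translocation activity above 50% at 5 µM, with a well cell count of 50 or more; inconclusive means wells under 50 cells across six images, flagged as toxic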;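 further: per-cell ratio of nuclear to cytoplasmic median beta-catenin stain intensity; plate controls were DMSO negative control for no effect and GSK-3 inhibitor IX positive control for full effect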
#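 Technique: fluorescence imaging of beta-catenin antibody stain plus DAPI / Material: human HeLa cell line / Incubation: compound treatment 24 h, 37°C, 5% CO2 / Read-out basis: % activation of per-cell nuclear versus cytoplasmic median beta-catenin signal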
# KCC2 mod: KCC2 (human) Cl- transport modulation; Q9H2X9; actives 2.2% (n = 190,000); KCC2 cells, thallium flux FluoZin-2 fluorescence; B-score of Tl+ flux slope (higher = more flux/activation; lower = inhibition) at 10 µM; AID 1456;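 active means thallium flux slope and its plate-corrected score both differing from the plate sample mean at a set confidence after two filtering rounds, in either direction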;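 further: slope of fluorescence scaled to starting intensity during 10 to 20 s after thallium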
# Target sequence (Q9H2X9 whole entry, looked up): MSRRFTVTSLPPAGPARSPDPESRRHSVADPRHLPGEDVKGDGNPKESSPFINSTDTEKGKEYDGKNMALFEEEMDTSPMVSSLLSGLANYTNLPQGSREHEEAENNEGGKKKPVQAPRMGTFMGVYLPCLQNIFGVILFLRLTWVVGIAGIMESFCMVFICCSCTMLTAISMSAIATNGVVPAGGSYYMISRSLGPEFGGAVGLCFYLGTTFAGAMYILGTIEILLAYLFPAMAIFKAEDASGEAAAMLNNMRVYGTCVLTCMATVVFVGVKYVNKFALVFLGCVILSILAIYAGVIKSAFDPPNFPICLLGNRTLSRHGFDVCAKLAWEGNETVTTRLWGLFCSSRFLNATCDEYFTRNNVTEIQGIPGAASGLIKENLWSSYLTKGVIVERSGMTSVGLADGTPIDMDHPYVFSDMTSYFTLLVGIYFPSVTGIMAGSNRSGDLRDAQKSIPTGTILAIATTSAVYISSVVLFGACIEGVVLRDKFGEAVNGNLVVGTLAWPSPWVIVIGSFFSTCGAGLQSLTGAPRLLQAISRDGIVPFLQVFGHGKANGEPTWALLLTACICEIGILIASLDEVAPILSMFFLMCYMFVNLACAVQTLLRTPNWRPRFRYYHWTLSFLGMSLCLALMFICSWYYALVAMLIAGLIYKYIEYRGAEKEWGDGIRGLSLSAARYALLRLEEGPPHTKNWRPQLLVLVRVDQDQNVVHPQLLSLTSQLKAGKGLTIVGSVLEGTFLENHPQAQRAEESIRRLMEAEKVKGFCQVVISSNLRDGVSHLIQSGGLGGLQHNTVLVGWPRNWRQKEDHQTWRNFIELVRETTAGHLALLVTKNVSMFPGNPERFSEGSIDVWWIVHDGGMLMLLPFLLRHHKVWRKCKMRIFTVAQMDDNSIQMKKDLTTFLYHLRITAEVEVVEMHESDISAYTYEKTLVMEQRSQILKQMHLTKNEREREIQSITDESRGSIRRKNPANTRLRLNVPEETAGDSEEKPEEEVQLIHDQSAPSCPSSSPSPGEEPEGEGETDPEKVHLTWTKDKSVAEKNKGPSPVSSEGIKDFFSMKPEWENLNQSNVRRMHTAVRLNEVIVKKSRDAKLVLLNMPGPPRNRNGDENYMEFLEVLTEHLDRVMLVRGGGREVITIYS
# KCC2 sec1: confirmation of human KCC2 transport modulators | HEK293-KCC2, thallium flux, FluoZin2 fluorescence; hits give high values | AID 1713 | actives 15% (n = 3,700) | shares compounds with KCC2 mod | normalised thallium flux (F/F0 slope) at 10 µM;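 active means thallium flux slope above the same plate's solvent-only control mean plus 3 SD; inconclusive means the two replicate wells disagree; inactive means no significant difference from solvent-only control wells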
# KCC2 bumet counter: bumetanide-insensitive thallium flux in KCC2 cells with ouabain, counter-screen; shares compounds with KCC2 mod; HEK293-KCC2 + bumetanide/ouabain, thallium flux FluoZin2; hits give high values; normalized thallium flux at 10 µM; actives 49% (n = 3,700); AID 1714;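 active means thallium entry rate above the same plate's blocked-transporter control wells by more than 3 SD; inconclusive means the two repeat wells disagree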;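 further: raw slope of fluorescence over initial fluorescence between 10 and 20 s after thallium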
# KCC2 secondary2: KCC2 (human) modulation, second secondary assay | shares compounds with KCC2 mod | HEK293-KCC2, thallium flux FluoZin2 fluorescence; actives lie on both sides; F/F0 rise rate, 10–20 s post-thallium | normalized thallium flux at 10 µM | actives 23% (n = 3,700);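 active means thallium flux slope more than 3 SD above or below the plate's solvent-only control mean, mostly below; inconclusive means the two repeat wells disagreed; inactive means no significant shift from solvent-only controls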;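 further: raw slope with 0.1% DMSO as baseline and bumetanide as block control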
# HEK counter1: acts in parental HEK cells, KCC2 counter-screen; HEK293 parental cells, thallium flux FluoZin2, ouabain; baseline-ratio fluorescence slope, 10–20 s after thallium; thallium flux rate (normalised fluorescence) at 10 µM; AID 1716; shares compounds with KCC2 mod; actives 46% (n = 3,700);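 active means thallium flux rate significantly above the same plate's solvent-only control wells, beyond their mean plus 3 SD; inconclusive means the two replicate wells gave conflicting results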
# KCC2 retest ouab: confirmation of human KCC2 modulators with ouabain | shares compounds with KCC2 mod | AID 1717 | actives 48% (n = 3,700) | raw Tl+ flux slope (below DMSO = inhibition, above = activation) at 10 µM | HEK293-KCC2, thallium flux FluoZin2 fluorescence; bidirectional: low = inhibitor, high = activator;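 active means thallium flux slope beyond 3 SD from same-plate DMSO control mean in most replicates, usually higher, sometimes lower; inconclusive means repeat tests gave conflicting results; inactive means no significant difference from controls in most replicates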;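 further: slope of initial-normalized fluorescence between seconds 10 and 20 after thallium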
# HEK counter2: counter-screen for KCC2 modulators: effect in parental HEK293 cells; shares compounds with KCC2 mod; thallium flux FluoZin-2 fluorescence slope; thallium flux slope at 10 µM; actives 33% (n = 3,700); AID 1718;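 active means thallium flux slope above the same plate's solvent-control mean plus 3 SD in both duplicate wells; inconclusive means duplicate wells that disagreed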;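 further: run without ouabain in cells lacking the KCC2 cotransporter; slope of fluorescence scaled to its starting value between 10 and 20 s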
# * marks the source's active call; other numbers are inactive results; ? = inconclusive; / = no result shown. Shown are actives, neighbours in structure and some others; about 3.7% of the full set was active somewhere.
SMILES,ROMK mod,MT stabilizer,Redox H2O2 prof,b-catenin transl,KCC2 mod,KCC2 sec1,KCC2 bumet counter,KCC2 secondary2,HEK counter1,KCC2 retest ouab,HEK counter2
O=c1c2ccc(Cl)cc2nc(-c2ccc([N+](=O)[O-])cc2)n1O,2.2,3,0,-2,57*,0.012*,0.092*,0.059*,0.065*,0.079*,0.042*
COC(=O)c1sc(NC(=O)/C=C/c2ccc(C)o2)nc1C,/,2,0,-2,1.6,/,/,/,/,/,/
Cc1ccc(Cc2c[nH]c(=S)s2)cc1,/,4,-1,0,194*,?,0.14*,0.11*,0.11*,0.14*,0.099*
CCc1nnc(NC(=O)CSc2nnc(COc3ccccc3C)o2)s1,0.088,5,0,-8,/,0.0058,?,0.025*,?,0.016*,0.011
CC1C/C(=N\NC(=O)c2cccnc2)CC(C)(C)C1 (configuration not stated),-0.031,3,0,5,0.35,/,/,/,/,/,/
Cc1csc(NC(=O)CSc2nnc(NC(=O)COc3ccccc3)s2)n1,-0.2,2,0,0,0.7,/,/,/,/,/,/
COc1ccc2c(c1)c1ncnc(N3CCN(Cc4ccc5c(c4)OCO5)CC3)c1n2C,-1.9,4,-1,-4,/,/,/,/,/,/,/
CCOCCn1c(CN2CCN(CC)CC2)nc2c1c(=O)n(C)c(=O)n2C,-0.016,5,0,-1,6.3*,0.0097,0.007,0.037,0.0077,0.023,0.011
CCNC(=S)NNC(=O)c1cc(C2CC2)nc2ccccc12,0.044,3,-5,-2,0.0019,/,/,/,/,/,/
C[C@H](c1ccccc1)n1nnc(COCc2ccccc2)c1C#CCOCc1ccccc1,/,/,/,0,-0.16,/,/,/,/,/,/
N#C/C(=C\c1ccc(-c2ccccc2Cl)o1)C(=O)Nc1nc2ccccc2s1,-1.5,2,0,-1,6.8*,0.0069,0.024*,0.037,0.032*,0.029*,0.034*
CCc1nnc(NC(=O)/C=C/c2ccco2)s1,/,4,0,-3,0.86,/,/,/,/,/,/
Cc1ccc(NC(=O)CN(C)C(=O)CCCN2C(=O)c3ccccc3C2=O)cc1,0.0036,2,3,-2,-3.1*,0.011,0.0072,0.037,0.0046,0.021,0.012
CN(C)c1nc(C(=O)O)nc(N2CCOCC2)n1,/,/,/,0,0.23,/,/,/,/,/,/
O=C(O)C(=O)/C(=C\c1cccc(Cl)c1)c1ccc2ccccc2n1,-1.2,3,0,-3,11*,0.0062,0.022*,0.033,0.023*,?,0.016*
C/C(=N\NC(=S)Nc1cc(S(=O)(=O)N2CCOCC2)ccc1Cl)c1ccccc1F,-0.24,4,0,-3,6.9*,?,0.025*,0.03,0.015*,0.044*,0.01
NC(=S)N=Nc1c(O)n(CCCl)c2ccc(Cl)cc12,0.92,4,-1,0,16*,0.0075,0.041*,?,0.036*,0.047*,0.024*
O=C(Cc1ncc(C(F)(F)F)cc1Cl)NCCc1ccccc1,-0.37,4,0,1,-1.3,/,/,/,/,/,/
O=C(O)Cc1c(C(=O)O)[nH]c2ccc(C(=O)O)cc12,/,/,/,2,/,/,/,/,/,/,/
O=C(Nc1cnc2ccccc2c1)c1ccncc1,/,2,-1,/,0.21,/,/,/,/,/,/
O=C(NCCc1ccc(Cl)cc1)C1CCN(S(=O)(=O)N2CCCC2)CC1,/,4,1,-3,-6.7*,0.0068,0.0047,0.028,0.0078,0.019,0.011
CN(Cc1ccccc1)C(=O)COc1ccc(Br)cc1Cl,-0.37,/,/,1,-2.9,/,/,/,/,/,/
CNC(=O)c1nc(C)c(C2(C)CC(c3ccccc3)=NO2)s1 (configuration not stated),/,/,/,-2,0.16,/,/,/,/,/,/
O=C(C[n+]1ccc(CCSc2ccc(F)cc2)cc1)c1ccccc1,-2.3,2,0,-2,-1.2,/,/,/,/,/,/
CN(C)S(=O)(=O)c1ccc(C(=O)Nc2ccccc2C(=O)O)cc1,0.37,5,1,-9,-4.1*,0.0094,0.0055,0.029,0.0072,0.022,?
SMILES,ROMK mod,MT stabilizer,Redox H2O2 prof,b-catenin transl,KCC2 mod,KCC2 sec1,KCC2 bumet counter,KCC2 secondary2,HEK counter1,KCC2 retest ouab,HEK counter2
CN(C)c1cc[n+](CC(=O)c2ccc(-c3ccccc3)cc2)cc1,0,4,0,3,-1.9,/,/,/,/,/,/
Cc1ccc(C)c(NC(=S)N/N=C/C(C)c2ccccc2)c1 (configuration not stated),/,5,0,-2,25*,0.011,0.024*,0.033,?,?,0.0084
Cc1sc2ncnc(SCc3ccco3)c2c1C,/,3,3,-8,2.5,/,/,/,/,/,/
CCNC(=S)NN=C1c2ccccc2-c2ccccc21,0.87,4,-2,0,34*,0.018*,0.051*,0.033,0.067*,0.047*,0.016*
CCC1=NN(C(=O)CCc2ccc3c(c2)OCO3)C(O)(C(F)(F)F)C1 (configuration not stated),0.84,2,-1,-2,-0.57,/,/,/,/,/,/
O=c1c2cc(Cl)ccc2nc(-c2ccccc2)n1O,2.6,2,-1,0,50*,0.032*,0.073*,0.033,0.034*,0.052*,0.018*
CC(C)(C)c1ccc(OCCCNCc2ccccc2)cc1,-0.91,3,0,-1,-2,/,/,/,/,/,/
CCOc1ccc2c(c1)C(=NNC(=O)c1ccncc1)c1cc(OCC)ccc1-2,1.2,4,4,-2,30*,0.015*,0.033*,0.032,0.018*,0.079*,0.012*
Cc1[nH][nH]c(=O)c1C(c1ccc(-c2ccc(C(=O)O)cc2)o1)c1c(C)[nH][nH]c1=O,0.95,2,-1,1,-0.16,/,/,/,/,/,/
Cc1cc(-c2nn(-c3ccccc3F)cc2CN2CCC(O)CC2)c(C)s1,-1.9,3,-1,0,0.8,/,/,/,/,/,/
CC(C)(C)c1ccc(Oc2ccc(NC(=O)CCCC(=O)O)cn2)cc1,/,/,/,3,1.8,/,/,/,/,/,/
